Laboratory results published in PubChem BioAssay AID1665 (Sanford-Burnham Center for Chemical Genomics, 2009).
The source made the active and inactive calls.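 The calls were made as follows: active = nuclear translocation activity above 50% at 5 µM, with a well cell count of 50 or more; inconclusive = wells under 50 cells across six images, flagged as toxic; inactive = the rest.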

These molecules were tested on HeLa beta-catenin nuclear translocation, immunofluorescence imaging (assay: modulators of beta-catenin nuclear translocation, primary screen, imaging, HeLa cells, immunofluorescence, high-content (AID 1665)).
Outline: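 Read-out: Nuclear/cytoplasmic beta-catenin signal ratio, % activation | Assay system: Human HeLa cell line | Times: 24 h compound exposure at 37°C, 5% CO2 | Signal: Fluorescence imaging of beta-catenin antibody stain plus DAPI | Dosing: 5 µM primary, 0.02–20 µM confirmation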

Structure (SMILES)	EC50, beta-catenin nuclear translocation induction (lower = more potent)
COc1ccc2nc3c(cc2c1)c(NC(=O)c1cccs1)nn3CC(C)C	> 20 µM (inactive)
CN1\C(=C/C=C/C=C/C=[N+](C)C)C(C)(C)c2ccccc21	9.2 µM
CCOC(=O)/C(=C/C=C1\Sc2cc(OCC)c(OCC)cc2N1CC)C(C)=O	> 20 µM (inactive)
CCCCn1c(O)c(/C=C/C=C/C=Nc2ccccc2)sc1=S	8.79 µM
Cc1ccc2nc(/C(C#N)=C\c3ccc([N+](=O)[O-])o3)[nH]c2c1	9.06 µM
CCOC(=O)N1CCN(C(=O)c2cc(-c3ccc(OCC)cc3)nc3ccccc23)CC1	2.06 µM
O=C1NC(=O)C(=C/C=C/c2coc3ccc(Br)cc3c2=O)C(=O)N1	> 20 µM (inactive)
CCC(/C=C1\Sc2ccc(OC)cc2N1CC)=C\c1sc2ccc(OC)cc2[n+]1CCCS(=O)(=O)[O-]	4.19 µM
CCN1/C(=C/C=C/C=C/c2sc3ccccc3[n+]2CC)Sc2ccccc21	3.73 µM
CC[n+]1c(/C=C/C=C/N(C(C)=O)c2ccccc2)sc2ccccc21	8.42 µM
Oc1c(/C=C/C=C/C=Nc2ccccc2)sc(=S)n1Cc1ccccc1	> 20 µM (inactive)
COc1ccc(/C=C(/NC(=O)c2cccc([N+](=O)[O-])c2)C(=O)O)cc1OC	> 20 µM (inactive)
Cc1ccc(NC(=O)Nc2ccnc(-c3cccnc3)n2)cc1	> 20 µM (inactive)
CCN1C(=O)/C(=C/C=C2/Sc3ccccc3N2CCO)SC1=S	> 20 µM (inactive)
CCN1/C(=C/c2ccc3cc(C)ccc3[n+]2C)Sc2ccc3sccc3c21	> 20 µM (inactive)
CCN1/C(=C/C=C/c2oc3ccc4ccccc4c3[n+]2CC)Oc2ccc3ccccc3c21	5.18 µM
COC(=O)c1[nH]c2ccc(Br)cc2c1NC(=O)CN1CCN(C2CCCCC2)CC1	3.85 µM
CCC(/C=C1\Sc2ccc(OC)cc2N1CCO)=C\c1sc2ccc(OC)cc2[n+]1CCO	> 20 µM (inactive)
C=CCC1C=C(Cc2ccccc2)CC(CC=C)N1 (stereo not given)	> 20 µM (inactive)
CCN(CC)c1ccc(/C=C/c2cc(-c3ccccc3)c3ccccc3n2)cc1	2.56 µM
O=c1ccc2[n+]([O-])c3ccc(O)cc3oc-2c1	7.27 µM
C=CC[C@H]1CC(Cc2ccccc2)=C[C@H](CC=C)N1	0.77 µM
CCN1C(c2ccccc2)=C(c2ccccc2)S/C1=C/C=C1\SC(=S)N(C)C1=O	0.56 µM
Cn1c(O)c(/C=C/C=Nc2ccccc2)c(=O)n(C)c1=S	> 20 µM (inactive)
CN1C(=O)/C(=C/c2ccc(N3CCCCCC3)o2)C(=O)NC1=S	2.9 µM
Cn1c(-c2ccccc2)cc2c3no[n+]([O-])c3ccc21	> 20 µM (inactive)
Cn1c2ccccc2c(=O)c2c(=O)n(Cc3ccco3)c(COc3ccccc3)nc21	> 16 µM (inactive)
Cc1cc(NCCOCCO)n2ncc(-c3ccc(Cl)cc3)c2n1	8.01 µM
O=C(CSc1ncnc2nc[nH]c12)NCCc1ccccc1	1.75 µM
CC1=CC(C)C(COC(N)=O)(COC(N)=O)C(C)C1 (stereo not given)	4.49 µM
